Tests used:
[1] = biological target: T1, 17-beta-hydroxysteroid dehydrogenase type 1 (Homo sapiens) (UniProt P14061); experiment: Inhibition of human 17beta-HSD1 expressed in HEK293 cells assessed as enzyme-mediated transformation of [14C]-E1 in to [14C]-E2 at 1 uM; type: cell-based
T1 sequence (whole entry): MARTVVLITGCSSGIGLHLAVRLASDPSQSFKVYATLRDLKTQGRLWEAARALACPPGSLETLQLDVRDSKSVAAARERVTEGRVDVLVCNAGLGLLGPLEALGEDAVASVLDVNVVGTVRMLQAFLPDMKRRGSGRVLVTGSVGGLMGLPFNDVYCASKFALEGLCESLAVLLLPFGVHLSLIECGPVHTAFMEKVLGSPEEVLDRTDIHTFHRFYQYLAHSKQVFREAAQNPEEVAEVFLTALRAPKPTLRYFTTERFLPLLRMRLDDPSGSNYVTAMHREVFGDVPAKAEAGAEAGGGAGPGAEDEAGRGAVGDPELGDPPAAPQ

[2] = biological target: T2, Androgen receptor (Rattus norvegicus) (UniProt P15207); experiment: Binding affinity to rat ventral prostate androgen receptor at 1 uM; type: tissue-based; settings: Prostate gland
T2 sequence (whole entry): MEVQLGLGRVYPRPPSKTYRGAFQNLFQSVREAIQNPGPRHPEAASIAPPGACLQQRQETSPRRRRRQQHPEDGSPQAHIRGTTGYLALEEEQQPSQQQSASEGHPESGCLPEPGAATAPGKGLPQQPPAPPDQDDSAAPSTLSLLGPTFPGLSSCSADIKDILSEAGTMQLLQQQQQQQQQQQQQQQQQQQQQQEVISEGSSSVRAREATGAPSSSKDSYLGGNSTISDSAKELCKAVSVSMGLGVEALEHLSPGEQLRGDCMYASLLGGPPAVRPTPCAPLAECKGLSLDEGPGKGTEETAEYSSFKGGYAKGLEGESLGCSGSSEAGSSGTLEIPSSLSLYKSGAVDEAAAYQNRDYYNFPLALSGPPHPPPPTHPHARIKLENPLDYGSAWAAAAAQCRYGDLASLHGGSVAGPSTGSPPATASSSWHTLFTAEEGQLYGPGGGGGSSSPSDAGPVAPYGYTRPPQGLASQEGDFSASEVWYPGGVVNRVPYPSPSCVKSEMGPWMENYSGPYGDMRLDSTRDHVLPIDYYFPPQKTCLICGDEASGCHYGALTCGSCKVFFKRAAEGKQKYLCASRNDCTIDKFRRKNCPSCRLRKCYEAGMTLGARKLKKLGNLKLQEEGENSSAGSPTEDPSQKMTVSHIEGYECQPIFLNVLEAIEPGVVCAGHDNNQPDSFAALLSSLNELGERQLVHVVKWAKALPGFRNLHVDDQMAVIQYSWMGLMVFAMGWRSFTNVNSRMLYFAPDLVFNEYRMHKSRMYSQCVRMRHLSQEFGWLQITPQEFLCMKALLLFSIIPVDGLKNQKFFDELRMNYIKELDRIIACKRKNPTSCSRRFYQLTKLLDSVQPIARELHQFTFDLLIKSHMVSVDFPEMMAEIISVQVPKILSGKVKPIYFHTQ

[3] = biological target: T3, Glucocorticoid receptor (Rattus norvegicus) (UniProt P06536); experiment: Binding affinity to rat liver glucocorticoid receptor at 1 uM
T3 sequence (whole entry): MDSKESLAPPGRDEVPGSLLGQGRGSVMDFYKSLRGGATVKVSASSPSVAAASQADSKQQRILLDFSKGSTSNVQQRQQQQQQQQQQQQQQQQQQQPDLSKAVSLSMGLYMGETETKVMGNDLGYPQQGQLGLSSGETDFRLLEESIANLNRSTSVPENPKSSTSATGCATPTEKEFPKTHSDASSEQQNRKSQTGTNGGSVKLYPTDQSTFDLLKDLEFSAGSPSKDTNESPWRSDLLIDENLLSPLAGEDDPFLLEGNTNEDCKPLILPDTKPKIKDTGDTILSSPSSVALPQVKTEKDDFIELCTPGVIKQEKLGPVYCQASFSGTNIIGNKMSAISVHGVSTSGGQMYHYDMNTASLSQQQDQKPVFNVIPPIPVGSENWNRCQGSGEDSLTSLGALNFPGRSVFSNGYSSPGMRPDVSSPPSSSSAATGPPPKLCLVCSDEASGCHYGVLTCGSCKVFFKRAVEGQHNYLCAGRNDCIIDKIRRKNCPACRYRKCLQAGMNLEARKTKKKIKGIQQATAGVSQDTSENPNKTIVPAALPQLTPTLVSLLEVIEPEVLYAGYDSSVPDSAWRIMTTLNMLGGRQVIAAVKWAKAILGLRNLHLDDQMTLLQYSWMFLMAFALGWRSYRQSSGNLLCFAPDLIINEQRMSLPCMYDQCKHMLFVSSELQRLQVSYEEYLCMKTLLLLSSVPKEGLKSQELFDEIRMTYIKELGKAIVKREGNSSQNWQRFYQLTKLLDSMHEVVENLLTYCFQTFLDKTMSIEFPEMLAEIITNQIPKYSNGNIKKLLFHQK
Summary of the method: (§1)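 Rat liver glucocorticoid receptor competitive binding, reported as % binding. Bound and free steroid are separated by dextran-coated charcoal adsorption instead of protamine sulfate precipitation.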

[4] = biological target: T3, Glucocorticoid receptor (Rattus norvegicus); experiment: Binding affinity to rat liver glucocorticoid receptor at 0.1 uM; summary of the method: as §1

| Activity [4] [%] | SMILES | inhibition [1] [%] | Activity [2] [%] | Activity [3] [%] |
| --- | --- | --- | --- | --- |
| – | CC1(C)CC[C@@]2(CC[C@H]3[C@@H]4CCc5ccccc5[C@H]4CC[C@@]32C)OC1=O | 50 | 0 | 0 |
| 0 | CC1(C)CC[C@@]2(CC[C@H]3[C@@H]4CCc5cc(O)ccc5[C@H]4CC[C@@]32C)OC1=O | – | – | – |

— ChEMBL document CHEMBL1153852, “Steroidal lactones as inhibitors of 17beta-hydroxysteroid dehydrogenase type 5: chemical synthesis, enzyme inhibitory activity, and assessment of estrogenic and androgenic activities” (Eur J Med Chem, 2009)
